Measured values: ChEMBL document CHEMBL5321284, “Discovery of a First-in-Class Degrader for the Lipid Kinase PIKfyve” (J Med Chem, 2023)
Calls of active or inactive are those of the source. No cut-off for these calls is given here.

Legend:
[1] = test system: VCaP; assay: Antiproliferative activity against human VCaP cells assessed as inhibition of cell proliferation incubated for 2 weeks by crystal violet staining based analysis; type: functional; details: 336 h
Method in brief: (§1)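 VCaP cells exposed either 24 h then washed and chased 2 weeks in compound-free medium, or continuously for 2 weeks; long-term viability visualized by crystal violet staining; IC50 calculated for each condition.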

[2] = molecular target: T1, von Hippel-Lindau disease tumor suppressor/1-phosphatidylinositol 3-phosphate 5-kinase (Homo sapiens) (UniProt Q9Y2I7+P40337); assay: PROTAC activity at VHL/PIKfyve in human VCaP cells assessed as induction of PIKfyve degradation at 1 uM incubated for 24 hrs by immunoblot analysis; type: cell-based
Method in brief: (§2)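 VCaP cells treated 24 h at 0.1 or 1.0 µM; percent PIKfyve degradation determined by immunoblotting.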

[3] = test system: DU-145; assay: Induction of massive cytoplasmic vacuolization in human RFP-labeled DU-145 cells incubated for 24 hrs; type: functional, cell-based; details: dose 100-3000 nM
Method in brief: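 RFP-labeled DU145 cells treated 24 h (300 nM shown); vacuole area per cell quantified from images.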

[4] = test system: LNCaP; assay: Inhibition of autophagy in human LNCaP cells assessed as increase in LC3A/B expression incubated for 24 hrs by immunoblot analysis; type: functional, cell-based; details: dose 10-3000 nM
Method in brief: (§3)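 22RV1, LNCaP or PC3 cells (5% CO2, 37 °C) exposed to increasing concentrations for 24 h; RIPA lysates with protease/phosphatase inhibitors, 4–12% Bis-Tris SDS-PAGE, PVDF, milk block, immunoblotted for PIKfyve and autophagy markers LC3A/B and p62, ECL detection.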

[5] = molecular target: T1, von Hippel-Lindau disease tumor suppressor/1-phosphatidylinositol 3-phosphate 5-kinase (Homo sapiens); assay: PROTAC activity at VHL/PIKfyve in human VCaP cells assessed as induction of PIKfyve degradation at 0.1 to 1 uM incubated for 24 hrs by immunoblot analysis; type: cell-based; details: dose 0.1-1 µM
Method in brief: (§4)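 VCaP cells treated 24 h at 0.1 and 1 µM, with or without pretreatment by 1 µM bortezomib; PIKfyve and GAPDH immunoblotted.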

[6] = test system: VCaP; assay: Antiproliferative activity against human VCaP cells assessed as inhibition of cell proliferation incubated for 24 hrs followed by culturing in compound-free medium for 2 weeks by crystal violet staining based analysis; type: functional; method in brief: as §1
[7] = molecular target: T1, von Hippel-Lindau disease tumor suppressor/1-phosphatidylinositol 3-phosphate 5-kinase (Homo sapiens); assay: PROTAC activity at VHL/PIKfyve in human VCaP cells assessed as induction of PIKfyve degradation at 0.1 uM incubated for 24 hrs by immunoblot analysis; type: cell-based; method in brief: as §2
[8] = molecular target: T1, von Hippel-Lindau disease tumor suppressor/1-phosphatidylinositol 3-phosphate 5-kinase (Homo sapiens); assay: PROTAC activity at VHL/PIKfyve in human VCaP cells assessed as induction of PIKfyve degradation incubated for 24 hrs by immunoblot analysis; type: cell-based
Method in brief: (§5)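 VCaP cells treated with increasing concentrations for 24 h; PIKfyve and GAPDH immunoblotted; percent remaining PIKfyve plotted to determine DC50 and Dmax.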

[9] = molecular target: T1, von Hippel-Lindau disease tumor suppressor/1-phosphatidylinositol 3-phosphate 5-kinase (Homo sapiens); assay: PROTAC activity at VHL/PIKfyve in human PC-3 cells assessed as downregulation of PIKfyve expression at 10 to 3000 nM measured after 24 hrs by immunoblot analysis; type: cell-based; details: dose 10-3000 nM
Method in brief: (§6)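 22RV1, LNCaP or PC3 cells given increasing concentrations for 24 h; RIPA lysates immunoblotted for PIKfyve with GAPDH loading control, ECL detection.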

[10] = test system: PC-3; assay: Inhibition of autophagy in human PC-3 cells assessed as increase in LC3A/B expression incubated for 24 hrs by immunoblot analysis; type: functional, cell-based; details: dose 10-3000 nM; method in brief: as §3
[11] = molecular target: T1, von Hippel-Lindau disease tumor suppressor/1-phosphatidylinositol 3-phosphate 5-kinase (Homo sapiens); assay: PROTAC activity at VHL/PIKfyve in human VCaP cells assessed as induction of PIKfyve degradation at 0.1 to 1 uM incubated for 24 hrs in presence of proteasome inhibitor, bortezomib by immunoblot analysis; type: cell-based; details: dose 0.1-1 µM; method in brief: as §4
[12] = molecular target: T1, von Hippel-Lindau disease tumor suppressor/1-phosphatidylinositol 3-phosphate 5-kinase (Homo sapiens); assay: PROTAC activity at VHL/PIKfyve in human LNCaP cells assessed as downregulation of PIKfyve expression at 10 to 3000 nM measured after 24 hrs by immunoblot analysis; type: cell-based; details: dose 10-3000 nM; method in brief: as §6
[13] = test system: VCaP; assay: Inhibition of autophagy in human VCaP cells assessed as increase in LC3A/B expression at 300 nM incubated for 4 hrs followed by culturing in compound-free medium for 72 hrs by immunoblot analysis; type: functional, cell-based
Method in brief: (§7)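 VCaP cells treated 4 h, compounds removed, cultured 72 h in compound-free medium; whole cell lysates immunoblotted for PIKfyve, LC3A/B and GAPDH (RIPA lysis, 4–12% Bis-Tris gels, PVDF, ECL).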

[14] = test system: DU-145; assay: Induction of massive cytoplasmic vacuolization in human RFP-labeled DU-145 cells at 300 nM incubated for 4 hrs; type: functional, cell-based
[15] = molecular target: T1, von Hippel-Lindau disease tumor suppressor/1-phosphatidylinositol 3-phosphate 5-kinase (Homo sapiens); assay: PROTAC activity at VHL/PIKfyve in human VCaP cells assessed as maximal induction of PIKfyve degradation incubated for 24 hrs by immunoblot analysis relative to control; type: cell-based; method in brief: as §5
[16] = test system: Mus musculus; assay: In vivo induction of PIKfyve degradation in tumor of LTL-331R-xenografted CB17 mouse assessed as downregulation of PIKfyve expression at 4 to 10 mg/kg, ip for 4 days by western blot analysis; type: functional, organism-based; details: dose 4-10 mg/kg, time 4.0 day
Method in brief: (§8)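 LTL-331R prostate cancer PDX; IP once daily for 3 days at 4 or 10 mg/kg in 5% DMSO/95% of 40% hydroxypropyl-β-cyclodextrin (freshly dissolved); tumors collected 24 h after last dose on day 4; whole tumor lysate immunoblotted for PIKfyve, LC3A/B, GAPDH, or TUNEL in situ cell death staining.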

[17] = test system: LNCaP; assay: Inhibition of autophagy in human LNCaP cells assessed as increase in p62 expression incubated for 24 hrs by immunoblot analysis; type: functional, cell-based; details: dose 10-3000 nM; method in brief: as §3
[18] = test system: CWR22R; assay: Inhibition of autophagy in human 22Rv1 cells assessed as increase in p62 expression incubated for 24 hrs by immunoblot analysis; type: functional, cell-based; details: dose 10-3000 nM; method in brief: as §3
[19] = test system: VCaP; assay: Antiproliferative activity against human VCaP cells assessed as inhibition of cell proliferation incubated for 4 hrs followed by culturing in compound-free medium for 2 weeks by crystal violet staining based analysis; type: functional
Method in brief: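 VCaP cells treated 4 h, compound removed, then cultured 2 weeks in drug-free medium; long-term viability by crystal violet staining.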

[20] = molecular target: T1, von Hippel-Lindau disease tumor suppressor/1-phosphatidylinositol 3-phosphate 5-kinase (Homo sapiens); assay: PROTAC activity at VHL/PIKfyve in human VCaP cells assessed as induction of PIKfyve degradation at 0.1 to 0.3 uM incubated for 24 hrs in presence of VHL ligand, VL285 by immunoblot analysis; type: cell-based; details: dose 0.1-0.3 µM
Method in brief: (§9)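 VCaP cells given increasing concentrations of degrader with or without warhead 1 or VHL ligand VL285 for 24 h; immunoblot of PIKfyve and GAPDH.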

[21] = test system: CWR22R; assay: Inhibition of autophagy in human 22Rv1 cells assessed as increase in LC3A/B expression incubated for 24 hrs by immunoblot analysis; type: functional, cell-based; details: dose 10-3000 nM; method in brief: as §3
[22] = molecular target: T1, von Hippel-Lindau disease tumor suppressor/1-phosphatidylinositol 3-phosphate 5-kinase (Homo sapiens); assay: PROTAC activity at VHL/PIKfyve in human VCaP cells assessed as induction of PIKfyve degradation by measuring half life at 100 nM by immunoblot analysis; type: cell-based
[23] = molecular target: T1, von Hippel-Lindau disease tumor suppressor/1-phosphatidylinositol 3-phosphate 5-kinase (Homo sapiens); assay: PROTAC activity at VHL/PIKfyve in human 22RV1 cells assessed as downregulation of PIKfyve expression at 10 to 3000 nM measured after 24 hrs by immunoblot analysis; type: cell-based; details: dose 10-3000 nM; method in brief: as §6
[24] = test system: PC-3; assay: Inhibition of autophagy in human PC-3 cells assessed as increase in p62 expression incubated for 24 hrs by immunoblot analysis; type: functional, cell-based; details: dose 10-3000 nM; method in brief: as §3
[25] = molecular target: T1, von Hippel-Lindau disease tumor suppressor/1-phosphatidylinositol 3-phosphate 5-kinase (Homo sapiens); assay: PROTAC activity at VHL/PIKfyve in human VCaP cells assessed as induction of PIKfyve degradation at 0.1 to 0.3 uM incubated for 24 hrs in presence of PIKfyve inhibitor, apilimod by immunoblot analysis; type: cell-based; details: dose 0.1-0.3 µM; method in brief: as §9
[26] = molecular target: T1, von Hippel-Lindau disease tumor suppressor/1-phosphatidylinositol 3-phosphate 5-kinase (Homo sapiens); assay: PROTAC activity at VHL/PIKfyve in human VCaP cells assessed as downregulation of PIKfyve expression at 300 nM measured after 4 hrs by TMT-labeled mass spectrometry; type: cell-based
Method in brief: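 VCaP cells plated 3×10^6 per well overnight, then DMSO or 300 nM for 4 h; TMT-labeled quantitative global proteomics, mass-spec quantification of PIKfyve and lipid kinases.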

[27] = molecular target: T1, von Hippel-Lindau disease tumor suppressor/1-phosphatidylinositol 3-phosphate 5-kinase (Homo sapiens); assay: PROTAC activity at VHL/PIKfyve in human VCaP cells assessed as induction of PIKfyve degradation at 300 nM incubated for 4 hrs followed by culturing in compound-free medium for 72 hrs by immunoblot analysis; type: cell-based; method in brief: as §7
[28] = test system: LTL-331R; assay: Antitumor activity against human LTL-331R xenografted in CB17 mouse assessed as inhibition of tumor cell proliferation at 15 mg/kg, ip at 5 days on and 2 days off regimen for 17 days by digital caliper analysis; type: functional, organism-based; details: time 17.0 day
Method in brief: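 LTL-331R PDX; once-daily IP dosing, 5 days on/2 days off for 17 days, vehicle 5% DMSO/95% of 40% hydroxypropyl-β-cyclodextrin; tumors measured at least twice weekly by caliper, volume (π/6)(L×W²); vehicle vs treated compared by two-tailed unpaired t test.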

[29] = test system: LTL-331R; assay: Antitumor activity against human LTL-331R xenografted in CB17 mouse assessed as induction of tumor cell death at 4 to 10 mg/kg, ip for 4 days by TUNEL assay; type: functional, organism-based; details: dose 4-10 mg/kg, time 4.0 day; method in brief: as §8

T1 sequence (P40337 whole entry partner): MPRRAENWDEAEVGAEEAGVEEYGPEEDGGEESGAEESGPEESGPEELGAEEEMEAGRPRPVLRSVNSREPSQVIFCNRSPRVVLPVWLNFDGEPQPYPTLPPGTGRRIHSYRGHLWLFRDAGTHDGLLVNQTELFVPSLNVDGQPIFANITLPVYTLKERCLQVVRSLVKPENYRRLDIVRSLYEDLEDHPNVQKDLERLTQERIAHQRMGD
T1 sequence (Q9Y2I7 2-2098 limits assumed): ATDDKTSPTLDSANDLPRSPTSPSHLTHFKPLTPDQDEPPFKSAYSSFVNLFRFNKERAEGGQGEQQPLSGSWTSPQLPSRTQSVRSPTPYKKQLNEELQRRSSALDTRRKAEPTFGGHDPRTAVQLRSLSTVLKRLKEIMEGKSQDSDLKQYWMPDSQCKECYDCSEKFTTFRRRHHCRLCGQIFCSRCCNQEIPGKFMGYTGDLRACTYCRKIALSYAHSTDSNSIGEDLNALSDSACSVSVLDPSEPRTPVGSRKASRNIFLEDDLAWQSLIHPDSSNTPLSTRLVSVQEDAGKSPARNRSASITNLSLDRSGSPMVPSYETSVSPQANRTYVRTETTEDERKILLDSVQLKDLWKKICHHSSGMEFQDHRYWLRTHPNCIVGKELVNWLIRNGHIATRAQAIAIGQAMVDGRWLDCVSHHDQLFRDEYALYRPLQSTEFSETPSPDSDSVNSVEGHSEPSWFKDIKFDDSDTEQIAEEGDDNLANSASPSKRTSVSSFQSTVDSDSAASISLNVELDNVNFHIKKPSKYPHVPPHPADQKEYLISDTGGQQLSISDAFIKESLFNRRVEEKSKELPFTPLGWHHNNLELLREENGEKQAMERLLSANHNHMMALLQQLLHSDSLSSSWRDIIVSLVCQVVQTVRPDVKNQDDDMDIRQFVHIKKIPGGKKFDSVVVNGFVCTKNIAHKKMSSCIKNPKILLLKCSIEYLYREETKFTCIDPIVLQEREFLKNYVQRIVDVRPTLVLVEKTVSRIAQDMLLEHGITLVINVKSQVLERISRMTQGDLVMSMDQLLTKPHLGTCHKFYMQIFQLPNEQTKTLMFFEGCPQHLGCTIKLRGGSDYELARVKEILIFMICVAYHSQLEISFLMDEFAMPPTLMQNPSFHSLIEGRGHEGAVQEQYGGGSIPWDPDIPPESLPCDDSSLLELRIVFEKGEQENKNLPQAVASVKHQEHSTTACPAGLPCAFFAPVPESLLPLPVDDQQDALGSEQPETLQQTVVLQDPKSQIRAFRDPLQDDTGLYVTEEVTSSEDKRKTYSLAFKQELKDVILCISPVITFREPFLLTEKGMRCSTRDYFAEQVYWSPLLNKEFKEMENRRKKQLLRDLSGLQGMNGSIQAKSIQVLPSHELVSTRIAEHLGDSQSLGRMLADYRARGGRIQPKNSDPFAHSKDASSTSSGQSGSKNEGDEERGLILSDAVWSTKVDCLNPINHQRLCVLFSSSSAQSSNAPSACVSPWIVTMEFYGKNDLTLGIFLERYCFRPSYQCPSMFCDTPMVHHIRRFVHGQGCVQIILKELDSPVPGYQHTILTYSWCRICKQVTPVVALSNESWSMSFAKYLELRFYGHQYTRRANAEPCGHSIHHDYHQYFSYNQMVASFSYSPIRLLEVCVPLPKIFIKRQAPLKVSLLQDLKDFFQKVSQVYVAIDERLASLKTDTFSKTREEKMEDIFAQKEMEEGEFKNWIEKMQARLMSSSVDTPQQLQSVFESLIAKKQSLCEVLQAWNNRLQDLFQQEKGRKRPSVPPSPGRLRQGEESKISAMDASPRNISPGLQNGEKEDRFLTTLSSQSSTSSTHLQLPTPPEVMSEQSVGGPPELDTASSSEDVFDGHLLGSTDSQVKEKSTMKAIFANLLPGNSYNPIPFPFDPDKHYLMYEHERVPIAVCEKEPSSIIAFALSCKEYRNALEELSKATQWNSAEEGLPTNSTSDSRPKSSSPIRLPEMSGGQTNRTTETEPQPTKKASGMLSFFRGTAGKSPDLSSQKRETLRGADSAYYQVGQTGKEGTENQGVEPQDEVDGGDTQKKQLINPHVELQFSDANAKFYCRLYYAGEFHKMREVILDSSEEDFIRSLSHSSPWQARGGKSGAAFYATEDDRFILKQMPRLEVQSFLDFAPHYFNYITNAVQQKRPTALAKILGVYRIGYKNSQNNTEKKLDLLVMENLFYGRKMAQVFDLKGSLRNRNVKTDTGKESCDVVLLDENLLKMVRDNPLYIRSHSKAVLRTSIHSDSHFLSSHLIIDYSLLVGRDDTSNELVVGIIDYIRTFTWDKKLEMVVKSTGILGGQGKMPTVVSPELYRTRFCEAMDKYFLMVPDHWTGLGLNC

For `Cc1cccc(/C=N/Nc2cc(N3CCOCC3)nc(OCCc3ccc(NC(=O)CCCCC(=O)N[C@H](C(=O)N4C[C@H](O)C[C@H]4C(=O)NCc4ccc(-c5scnc5C)cc4)C(C)(C)C)cc3)n2)c1`, the IC50 [1] was 0.0559 µM, the Activity [2] was 91% and the Activity [3] was “Dose-Dependent Effect”. For the same compound, the inhibition [4] was “Dose-Dependent Effect”, the Activity [5] was “Active” and the IC50 [6] was 0.522 µM. For the same compound, the Activity [7] was 97%, the Activity [8] was “Dose-Dependent Effect” and the Activity [9] was “Active”. The inhibition [10] was “Dose-Dependent Effect”, the Activity [11] was “inactive” and the Activity [12] was “Active”. The inhibition [13] was “Active”, the Activity [14] was “Active” and the Activity [15] was 97.9%. For the same compound, the Activity [16] was “Active”, the inhibition [17] was “Dose-Dependent Effect” and the inhibition [18] was “Dose-Dependent Effect”. For the same compound, the IC50 [19] was 1.2 µM, the Activity [20] was “inactive” and the inhibition [21] was “Dose-Dependent Effect”. The T1/2 [22] was 1.5 h, the Activity [23] was “Active” and the inhibition [24] was “Dose-Dependent Effect”. For the same compound, the Activity [25] was “inactive”, the Activity [26] was “Active” and the Activity [27] was “Active”. The Activity [28] was “Active” and the Activity [29] was “Active”.
